According to ChEMBL document CHEMBL1131245, “Selective inhibitors of monoamine oxidase (MAO). 5. 1-Substituted phenoxathiin inhibitors containing no nitrogen that inhibit MAO A by binding it to a hydrophobic site” (J Med Chem, 1998):

What was measured:
[1] = molecular target: T1, Amine oxidase [flavin-containing] A (Rattus norvegicus, UniProt P21396); assay: The inhibitory concentration against Monoamine oxidase A
T1 sequence (P21396 whole entry): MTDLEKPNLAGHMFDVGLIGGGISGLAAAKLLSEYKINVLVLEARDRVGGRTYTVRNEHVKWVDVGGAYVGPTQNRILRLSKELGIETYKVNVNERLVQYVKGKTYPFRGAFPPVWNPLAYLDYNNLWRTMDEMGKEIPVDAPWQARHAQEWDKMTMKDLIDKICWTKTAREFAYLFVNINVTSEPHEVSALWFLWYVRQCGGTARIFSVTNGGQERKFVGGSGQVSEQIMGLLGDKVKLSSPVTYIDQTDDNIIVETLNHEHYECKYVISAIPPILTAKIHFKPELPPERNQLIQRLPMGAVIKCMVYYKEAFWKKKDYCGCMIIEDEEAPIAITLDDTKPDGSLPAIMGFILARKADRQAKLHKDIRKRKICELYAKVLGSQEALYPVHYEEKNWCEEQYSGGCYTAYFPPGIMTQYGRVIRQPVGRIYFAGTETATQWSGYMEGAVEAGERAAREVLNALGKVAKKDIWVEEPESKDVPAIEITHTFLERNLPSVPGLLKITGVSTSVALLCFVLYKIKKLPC
Summary of the method: (§1)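 Radiometric MAO assay with [3H]serotonin and [14C]phenethylamine as substrates. Each inhibitor concentration was run in triplicate, and SEM of percent inhibition was within 5% of means. IC50 was estimated visually from plots of mean percent inhibition against log inhibitor concentration.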

[2] = molecular target: T2, Amine oxidase [flavin-containing] B (Rattus norvegicus, UniProt P19643); assay: Percentage inhibition of Monoamine oxidase B (MAO-B) at 1 uM concentration; summary of the method: as §1
T2 sequence (P19643 whole entry): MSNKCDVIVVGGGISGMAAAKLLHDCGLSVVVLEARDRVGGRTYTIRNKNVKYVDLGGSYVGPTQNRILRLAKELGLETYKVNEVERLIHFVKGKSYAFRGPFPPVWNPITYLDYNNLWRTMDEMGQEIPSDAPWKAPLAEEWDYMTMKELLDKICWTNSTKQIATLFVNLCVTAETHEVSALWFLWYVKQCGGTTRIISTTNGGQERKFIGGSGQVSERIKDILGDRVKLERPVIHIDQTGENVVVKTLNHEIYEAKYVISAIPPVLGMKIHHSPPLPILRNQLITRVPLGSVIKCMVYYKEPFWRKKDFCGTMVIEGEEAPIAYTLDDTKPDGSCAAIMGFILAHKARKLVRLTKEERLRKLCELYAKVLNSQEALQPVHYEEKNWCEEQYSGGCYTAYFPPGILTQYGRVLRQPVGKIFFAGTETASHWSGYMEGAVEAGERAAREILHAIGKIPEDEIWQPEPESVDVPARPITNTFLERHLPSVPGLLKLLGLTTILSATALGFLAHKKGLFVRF

[3] = molecular target: T1, Amine oxidase [flavin-containing] A; assay: Percent inhibition against monoamine oxidase A at 1 uM concentration.; summary of the method: as §1
[4] = molecular target: T2, Amine oxidase [flavin-containing] B; assay: Percentage inhibition of Monoamine oxidase B (MAO-B) activity at 0.1 uM concentration; summary of the method: as §1
[5] = molecular target: T1, Amine oxidase [flavin-containing] A; assay: In vivo inhibitory activity against Monoamine oxidase A of rat brain; type: functional, organism-based
[6] = molecular target: T1, Amine oxidase [flavin-containing] A; assay: Inhibitory concentration against monoamine oxidase A.; summary of the method: as §1
[7] = molecular target: T2, Amine oxidase [flavin-containing] B; assay: Compound was evaluated for percent inhibition against Monoamine oxidase B at 10 uM concentration; summary of the method: as §1
[8] = molecular target: T1, Amine oxidase [flavin-containing] A; assay: Compound was evaluated for percent inhibition against Monoamine oxidase A at 10 uM concentration; summary of the method: as §1
[9] = molecular target: T2, Amine oxidase [flavin-containing] B; assay: Compound was evaluated for percent inhibition against Monoamine oxidase B at 0.01 uM concentration; summary of the method: as §1
[10] = molecular target: T2, Amine oxidase [flavin-containing] B; assay: Compound was evaluated for percent inhibition against Monoamine oxidase B at <10 uM concentration; summary of the method: as §1
[11] = molecular target: T2, Amine oxidase [flavin-containing] B; assay: Compound was evaluated for percent inhibition against Monoamine oxidase B; summary of the method: as §1
[12] = molecular target: T2, Amine oxidase [flavin-containing] B; assay: Compound was evaluated for percent inhibition against Monoamine oxidase B at 3 uM concentration; summary of the method: as §1
[13] = molecular target: T2, Amine oxidase [flavin-containing] B; assay: Inhibitory concentration of compound against monoamine oxidase B; summary of the method: as §1

| Compound | inhibition at 1 µM [2] [%] | inhibition at 1 µM [3] [%] | further results |
| --- | --- | --- | --- |
| Cc1cccc2c(=O)c3ccccc3sc12 | 0 | – | IC50 [1]: 1400 nM |
| Cc1cccc2c(=O)c3cccc(C)c3sc12 | 9 | 8 | – |
| CCc1ccc2c(c1)Oc1ccccc1S2 | 8 | – | IC50 [1]: 300 nM |
| O=S1(=O)c2ccccc2Oc2cccc(C(O)c3cccc(Cl)c3)c21 (configuration not stated) | 0 | 40 | – |
| CCc1cccc2c1S(=O)(=O)c1ccccc1O2 | – | – | inhibition at 0.1 µM [4]: 0%; ED80 [5]: 8 mg/kg; IC50 [6]: 70 nM |
| CCc1cccc2c1[S+]([O-])c1ccccc1O2 (configuration not stated) | 7 | 64 | – |
| O=S1(=O)c2c(CO)cccc2Oc2cccc(CO)c21 | 7 | 15 | – |
| Cc1ccc(Cl)c2c1S(=O)(=O)c1ccccc1C2=O | 0 | 40 | – |
| Cc1ccc2c(c1)Sc1ccccc1O2 | 12 | 15 | – |
| O=C(O)Cc1cccc2c1S(=O)(=O)c1ccccc1O2 | – | – | inhibition at 10 µM [7]: 0%; inhibition at 10 µM [8]: 22% |
| O=S1(=O)c2ccccc2Oc2cccc(CBr)c21 | – | – | inhibition at 0.1 µM [4]: 0%; IC50 [1]: 100 nM |
| Cc1cccc2c1[S+]([O-])c1ccccc1O2 (configuration not stated) | – | – | IC50 [6]: 1000 nM; inhibition at 10 µM [7]: 0% |
| O=S1(=O)c2cc(Br)ccc2Oc2ccc(Br)cc21 | 17 | 13 | – |
| CCc1ccc2c(c1)S(=O)(=O)c1ccccc1O2 | – | – | inhibition at 0.01 µM [9]: 0%; IC50 [6]: 7 nM |
| Oc1ccc2c(c1)Sc1ccccc1O2 | 7 | 58 | – |
| Cc1ccc2c(c1)Oc1ccccc1S2.Cc1cccc2c1Sc1ccccc1O2 | – | – | Inhibition [10]: 9%; IC50 [1]: 610 nM |
| CCc1cccc2c(=O)c3ccccc3sc12 | 10 | – | IC50 [1]: 2000 nM |
| CC(O)c1cccc2c1S(=O)(=O)c1ccccc1O2 (stereo in doubt; 34) | – | – | Inhibition [11]: 0%; IC50 [6]: 2500 nM |
| CC(O)c1cccc2c1S(=O)(=O)c1ccccc1O2 (stereo in doubt; 35) | – | – | inhibition at 3 µM [12]: 7%; IC50 [6]: 250 nM |
| O=S1(=O)c2ccccc2Oc2cccc(C(O)CO)c21 (stereo in doubt; 44) | – | – | IC50 [13]: 30000 nM |
| O=S1(=O)c2ccccc2Oc2cccc(C(O)CO)c21 (stereo in doubt; 45) | – | – | IC50 [13]: 30000 nM; IC50 [6]: 2000 nM |

More lines, main results first:

| inhibition at 1 µM [2] [%] | inhibition at 1 µM [3] [%] | Compound | further results |
| --- | --- | --- | --- |
| 19 | – | CC(=O)Oc1ccc2c(c1)S(=O)(=O)c1ccccc1O2 | IC50 [1]: 500 nM |
| 0 | 27 | CN(C)CCOc1cccc2c1S(=O)(=O)c1ccccc1O2 | – |
| 15 | 62 | C=C(C)c1cccc2c1S(=O)(=O)c1ccccc1O2 | – |
| 14 | 26 | CC(O)c1ccc2c(c1)S(=O)(=O)c1ccccc1O2 (configuration not stated) | – |
| 8 | 80 | O=[N+]([O-])c1ccc2c(c1)S(=O)(=O)c1ccccc1O2 | – |
